Experimental data reported in ChEMBL document CHEMBL1145044, “Novel cationic transport agents for oligonucleotide delivery into primary leukemic cells” (J Med Chem, 2003).

Tests used:
[1] = Cytotoxicity for relative cell viability compared to untreated control in BM2 cells by MTT assay; assay type: functional, cell-based, Gallus gallus
In short: (§1)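 MTT reduction by cells exposed to transport agent alone, expressed relative to untreated control cells (100%). The value reported is the agent concentration at which relative viability falls to 50%.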

[2] = Relative uptake of ODN in Primary leukemic cells(PLC) incubated with 0.25 uMol/L of P32-labeled v-myb antisense ODN for 2 hr at a concentration of 2.5 uMol/L; assay type: functional, Gallus gallus
In short: (§2)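 Cells were seeded at 1 × 10^6 per well in medium with 10% serum one day ahead. 0.25 µM ³²P-end-labeled v-myb antisense ODN was complexed with agent (final 2.5 µM) in serum-free medium for 30 min at room temperature. Cells were then exposed for 2 h at 37 °C or 41 °C depending on cell type. Membrane-bound ODN was stripped by acid-salt elution. Cells were lysed in proteinase K buffer and counted by liquid scintillation. Uptake is relative to free ODN, mean of ≥3 independent experiments.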

[3] = Relative uptake of ODN in BM2 cells incubated with 0.25 uMol/L of P32-labeled v-myb antisense ODN for 2 hr at a concentration of 2.5 uMol/L; assay type: functional, Gallus gallus; in short: as §2
[4] = Cytotoxicity for relative cell viability compared to untreated control in Primary leukemic cells(PLC) by MTT assay; assay type: functional, cell-based, Gallus gallus; in short: as §1
[5] = Cytotoxicity for relative cell viability compared to untreated control in CEF cells by MTT assay; assay type: functional, cell-based, Gallus gallus
[6] = Apparent association constant was determined; assay type: ADME

Question: With I.I.I.I.O=C(NCCNC1=NCCCN1)c1ccc(-c2c3nc(c(-c4ccc(C(=O)NCCNC5=NCCCN5)cc4)c4ccc([nH]4)c(-c4ccc(C(=O)NCCNC5=NCCCN5)cc4)c4ccc([nH]4)c(-c4ccc(C(=O)NCCNC5=NCCCN5)cc4)c4nc2C=C4)C=C3)cc1 as the molecule, how does the IC50 [1] read?
Answer: Its IC50 is greater than 20 uM l-1.

Question: And the “Relative ODN uptake” value [2]?
Answer: The value was 43.2.

Question: What about the “Relative ODN uptake” value [3] of the same molecule?
Answer: Its value is 10.8.

Question: And the IC50 [4]?
Answer: The IC50 was greater than 20 uM l-1.

Question: What about the IC50 [5] of the same molecule?
Answer: Its IC50 is greater than 20 uM l-1.

Question: What about the K ass [6] of the same molecule?
Answer: The K ass was 268000 M⁻¹.

Question: With CCC1=C(C)C2=N/C1=C\c1[nH]c(c(CCC(=O)NCCOCCOCCN)c1C)/C=c1\[nH]/c(c(CC)c1CC)=C\c1[nH]c(c(C)c1CCC(=O)NCCOCCOCCN)/C=C1\N=C(C2)C(C)=C1CC as the molecule, how does the “Relative ODN uptake” value [2] read?
Answer: The value was 4.4.

Question: And the IC50 [4]?
Answer: Its IC50 is 14 uM l-1.

Question: And the IC50 [5]?
Answer: Its IC50 is 10 uM l-1.

Question: Which results are given for C[N+](C)(C)Cc1ccc(-c2c3nc(c(-c4ccc(C[N+](C)(C)C)cc4)c4ccc([nH]4)c(-c4ccc(C[N+](C)(C)C)cc4)c4ccc([nH]4)c(-c4ccc(C[N+](C)(C)C)cc4)c4nc2C=C4)C=C3)cc1.[Cl-].[Cl-].[Cl-].[Cl-]?
Answer: IC50 [1]: 10 uM l-1; Relative ODN uptake [2]: 4.2; Relative ODN uptake [3]: 2.5; IC50 [4]: 12 uM l-1; IC50 [5]: 10 uM l-1

Question: Which IC50 [1] does the source give for CCC1=C(C)C2=N/C1=C\c1[nH]c(c(CCC(=O)N(C)CC(O)C(O)C(O)C(O)CO)c1C)/C=c1\[nH]/c(c(CC)c1CC)=C\c1[nH]c(c(C)c1CCC(=O)N(C)CC(O)C(O)C(O)C(O)CO)/C=C1\N=C(C2)C(C)=C1CC (configuration not stated) here?
Answer: Its IC50 is 10 uM l-1.

Question: And the “Relative ODN uptake” value [2]?
Answer: Its value is 9.1.

Question: And the IC50 [4]?
Answer: The IC50 was 4.2 uM l-1.

Question: And the IC50 [5]?
Answer: Its IC50 is 10 uM l-1.

Question: For Cl.Cl.Cl.Cl.O=C(NCC1CCN2CCC(CO)N=C2N1)c1ccc(-c2c3nc(c(-c4ccc(C(=O)NCC5CCN6CCC(CO)N=C6N5)cc4)c4ccc([nH]4)c(-c4ccc(C(=O)NCC5CCN6CCC(CO)N=C6N5)cc4)c4ccc([nH]4)c(-c4ccc(C(=O)NCC5CCN6CCC(CO)N=C6N5)cc4)c4nc2C=C4)C=C3)cc1 (configuration not stated), which IC50 [1] is on record?
Answer: Its IC50 is 15 uM l-1.

Question: And the “Relative ODN uptake” value [2]?
Answer: The value was 13.4.

Question: What about the IC50 [4] of the same molecule?
Answer: Its IC50 is greater than 20 uM l-1.

Question: And the IC50 [5]?
Answer: Its IC50 is 15 uM l-1.

Question: Which “Relative ODN uptake” value [2] does the source give for CCC1=C(C)C2=N/C1=C\c1[nH]c(c(CCC(=O)NCCc3c[nH]cn3)c1C)/C=c1\[nH]/c(c(CC)c1CC)=C\c1[nH]c(c(C)c1CCC(=O)NCCc1c[nH]cn1)/C=C1\N=C(C2)C(C)=C1CC here?
Answer: The value was 2.1.

Question: And the IC50 [4]?
Answer: The IC50 was 8.5 uM l-1.

Question: What about the IC50 [5] of the same molecule?
Answer: Its IC50 is 8.5 uM l-1.

Question: For Br.OC[C@@H]1CCN2CC[C@@H](CO)NC2N1, which “Relative ODN uptake” value [2] is on record?
Answer: The value was 0.77.

Question: What about the “Relative ODN uptake” value [3] of the same molecule?
Answer: The value was 2.5.

Question: What about the IC50 [4] of the same molecule?
Answer: Its IC50 is 8.5 uM l-1.

Question: Which “Relative ODN uptake” value [2] does the source give for I.NCCNC1=NCCCN1 here?
Answer: Its value is 3.2.

Question: And the “Relative ODN uptake” value [3]?
Answer: The value was 5.1.

Question: What about the IC50 [4] of the same molecule?
Answer: The IC50 was greater than 20 uM l-1.

Question: And the IC50 [5]?
Answer: The IC50 was 20 uM l-1.

Question: With Cc1ccc(-c2c3nc(c(-c4ccc(C[N+](C)(C)C)cc4)c4ccc([nH]4)c(-c4ccc(C)cc4)c4ccc([nH]4)c(-c4ccc(C[N+](C)(C)C)cc4)c4nc2C=C4)C=C3)cc1.[Cl-].[Cl-] as the molecule, how does the IC50 [1] read?
Answer: The IC50 was greater than 20 uM l-1.

Question: And the “Relative ODN uptake” value [2]?
Answer: Its value is 67.5.

Question: And the “Relative ODN uptake” value [3]?
Answer: Its value is 16.7.

Question: What about the IC50 [4] of the same molecule?
Answer: The IC50 was greater than 20 uM l-1.

Question: What about the IC50 [5] of the same molecule?
Answer: Its IC50 is greater than 20 uM l-1.

Question: What about the K ass [6] of the same molecule?
Answer: Its K ass is 2.2e+06 M⁻¹.

Question: With CCc1c(C(=O)NC(=N)N)[nH]c(Cc2[nH]c(C(=O)NC(=N)N)c(CC)c2C)c1C.Cl.Cl as the molecule, how does the IC50 [1] read?
Answer: The IC50 was greater than 10 uM l-1.

Question: And the “Relative ODN uptake” value [2]?
Answer: Its value is 1.8.

Question: What about the “Relative ODN uptake” value [3] of the same molecule?
Answer: The value was 1.3.

Question: What about the IC50 [4] of the same molecule?
Answer: Its IC50 is greater than 20 uM l-1.

Question: And the IC50 [5]?
Answer: Its IC50 is 15 uM l-1.

Question: With C[n+]1ccc(-c2c3nc(c(-c4cc[n+](C)cc4)c4ccc([nH]4)c(-c4cc[n+](C)cc4)c4ccc([nH]4)c(-c4cc[n+](C)cc4)c4nc2C=C4)C=C3)cc1 [TMPYP4] as the molecule, how does the “Relative ODN uptake” value [2] read?
Answer: The value was 1.2.

Question: And the “Relative ODN uptake” value [3]?
Answer: The value was 3.8.

Question: And the IC50 [4]?
Answer: Its IC50 is greater than 20 uM l-1.

Question: What about the IC50 [5] of the same molecule?
Answer: The IC50 was 15 uM l-1.
